High-throughput results (PubChem)
Shown are actives, neighbours in structure and some others; about 6.4% of the full set was active somewhere.
MPTP inh: mitochondrial permeability transition pore inhibitors, primary screen, biochemical, isolated mouse mitochondria, absorbance | 360,000 tested, 1.4% active | inhibition, % at 10 µM | Ca2+ swelling absorbance, 30 min;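 active = inhibition of 50% or more, scaled per plate between neutral and stimulator controls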;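 also: 0% = DMSO wells given calcium and 100% = 1 mM EGTA wells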
CHOP inh: inhibitors of CHOP promoter induction, primary screen, cell-based, unfolded protein response, luciferase reporter; 220,000 tested, 3.8% active; AID 2732, 2010; CHO-K1 CHOP-promoter luciferase, tunicamycin-induced, 15-18 h; inhibition, % at 10 µM;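 active = compounds that reduced the stress-induced luciferase reporter signal by more than about 70% of percent inhibition, limit read from the data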;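 also: 0% = tunicamycin plus vehicle and 100% = wells without tunicamycin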
TbMetRS inhib: T. brucei MetRS inhibitors, primary screen, biochemical, luminescence | inhibition, % at 11.9 µM | purified T. brucei MetRS, ATP depletion, Kinase-Glo luminescence | 360,000 tested, 0.4% active | methionyl-tRNA synthetase (Trypanosoma brucei brucei);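 active = inhibition above a per-plate cutoff of the control wells' mean inhibition plus 3 SD, cut at about 5.5% in these data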;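 also: 0% = DMSO wells median and 100% = median of wells with control inhibitor compound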
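Material: T. brucei methionyl-tRNA synthetase, purified; reagent: substrates ATP, L-methionine and bulk Escherichia coli tRNA; dosing: 11.9 µM single point; timing: 15 min plus 2 h at 25 °C; detection: luminescence of leftover ATP; evaluation: % inhibition; control set: DMSO-only wells as low control; replicates: singlicate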
NR3A LBD binder: binders of NR3A ligand-binding domain, primary screen, biophysical, differential scanning fluorimetry, uHTS; 340,000 tested, 2.5% active; Tm shift relative to glycine control, % at 25 µM; AID 1259313, 2017; NR3A LBD differential scanning fluorimetry, Tm shift; 0% = protein alone, 100% = glycine-bound protein; Glutamate receptor ionotropic, NMDA 3A (GRIN3A) ligand-binding domain;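 active = melting temperature shift of at least 10% of the positive control shift, at one fixed dose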
EBV gp42 inh: Epstein-Barr virus gp42 inhibitors, primary screen, biochemical, uHTS, fluorescence polarization; Glycoprotein 42 (Epstein-Barr virus (strain AG876)), Q1HVG2; inhibition, % (tested at 21.74 µM); 220,000 tested, 0.42% active; Fluorescence polarization binding assay, mP read-out; in the data active = inhibition above about 50%
Target sequence (Q1HVG2 whole entry, looked up): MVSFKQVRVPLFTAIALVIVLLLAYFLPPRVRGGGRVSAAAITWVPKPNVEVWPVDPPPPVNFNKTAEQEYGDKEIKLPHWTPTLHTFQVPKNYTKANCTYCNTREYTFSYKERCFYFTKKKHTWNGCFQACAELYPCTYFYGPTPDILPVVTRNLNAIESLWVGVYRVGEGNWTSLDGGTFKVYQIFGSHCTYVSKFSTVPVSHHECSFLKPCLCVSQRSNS
WT yeast gro inh: growth inhibition of WT strain, primary screen, mitochondrial fusion inhibitor project, WT and mutant strains, chemical genetic; mitochondrial fusion phenotypic screen; inhibition, % at 10 µM; 190,000 tested, 2.1% active; AID 1362, 2008; in the data active = inhibition above about 58%; tested in S. cerevisiae
Rh123 counter: fluorescence retest of MPTP screen hits in isolated mitochondria, single concentration | shares compounds with MPTP inh | membrane potential, Rhodamine 123 fluorescence | inhibition, % at 10 µM | 5,000 tested, 78% active | AID 624504, 2012; in the data active = inhibition above about 22%;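 also: 0% = DMSO vehicle and 100% = positive control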
MPTP swell DR: mitochondrial permeability transition pore inhibitors, dose response, biochemical, absorbance, uHTS hits. 780 tested, 58% active. isolated mitochondria swelling. shares compounds with MPTP inh. IC50, µM; in the data active = IC50 below about 20 µM
MPTP counter DR: fluorescent counter-screen in isolated mitochondria, dose response, counter-screen for MPTP inhibitor project, biochemical, fluorescence, uHTS hits | 780 tested, 49% active | AID 651564, 2012 | shares compounds with MPTP inh | IC50, µM | isolated mitochondria counterscreen, fluorescence read-out; in the data active = IC50 below about 80 µM
The depositor's hits bear a star; i = inactive; nt = no result shown.

SMILES | MPTP inh | CHOP inh | TbMetRS inhib | NR3A LBD binder | EBV gp42 inh | WT yeast gro inh | Rh123 counter | others
COc1ccc(C(=O)Nc2ccc(Cl)c(S(=O)(=O)Nc3ccccc3OC)c2)cc1 | 54.9* | 48.2 | 0.3 | 2.6 | -23.4 | 30.4 | 70.0*
Cc1cccc(N(O)C(=O)Nc2cccc(Cl)c2)c1 | 64.4* | nt | 0.5 | -6.0 | nt | nt | 83.8*
CC(C)c1ccc(NC(=O)C(c2ccc3c(c2)OCO3)N2CCCCC2)cc1 (stereo not given) | 6.6 | 42.0 | -0.1 | -2.7 | -1.9 | 25.2 | nt
O=c1c2oc3ccccc3c2ncn1Cc1ccccc1Cl | -1.2 | -17.6 | -0.8 | -0.3 | 0.1 | 8.4 | nt
COc1ccc2cc(/C=C3\SC(=S)NC3=O)c(N3CCOCC3)nc2c1 | 80.1* | 9.8 | 0.1 | -6.6 | -7.0 | 72.0* | 72.0*
O=C(Nc1ccc(Cl)c([N+](=O)[O-])c1)ONC1=NCCCCC1 | 81.5* | -4.0 | -0.4 | 0.2 | -1.2 | 2.8 | 90.8*
O=C(COC(=O)c1cc(S(=O)(=O)N2CCCC2)ccc1O)Nc1ccc(SC(F)F)cc1 | 92.3* | nt | -0.3 | 13.2* | nt | nt | 96.2*
Cc1ccc(C)c(S(=O)(=O)NCc2ccc(C(=O)N3CCN(c4ccccc4)CC3)cc2)c1 | 1.3 | nt | -0.5 | 4.6 | nt | nt | nt
CSCCC(NC(=O)c1ccc(Cl)cc1)C(=O)OCC(=O)Nc1ccc(C#N)cc1 (stereo not given) | 50.4* | 11.2 | -1.1 | -1.5 | 8.1 | -5.4 | 44.2*
CCN(CC)S(=O)(=O)c1ccc2oc(SCC3CN=C(c4ccc(OC)cc4)S3)nc2c1 (stereo not given) | 56.2* | 19.2 | -0.3 | 1.4 | -13.6 | -1.0 | 9.6 | MPTP swell DR=17.4*;MPTP counter DR=11.6*
CN(Cc1cccs1)c1ncnc2sccc12 | 57.0* | 64.8 | 0.2 | 0.3 | -3.9 | -11.8 | 63.3*
Cc1ccc(CNCCC2=CCCCC2)cc1 | 64.7* | 20.9 | -0.9 | -1.9 | -3.7 | 5.9 | -2.1 | MPTP swell DR=18.6*;MPTP counter DR=48.5*
OC(COCC(F)(F)C(F)(F)C(F)(F)C(F)F)Cn1c2ccc(Cl)cc2c2cc(Cl)ccc21 (stereo not given) | 80.4* | 59.6 | -0.3 | 19.4* | 13.1 | 85.8* | 52.2*
COc1ccc(CCC(=O)O)cc1OC | -0.4 | 7.9 | 0.2 | -2.5 | 0.0 | nt | nt
O=C(Nc1nc(-c2ccccc2)cs1)c1ccccc1NS(=O)(=O)c1ccc(F)cc1 | 93.1* | 62.4 | 0.0 | 31.6* | 2.6 | 77.9* | 34.7*
O=C(Cn1cnc2ccccc21)Nc1ccc(SC(F)F)cc1 | 93.2* | 51.5 | 0.1 | -3.7 | -2.1 | -3.9 | 86.6*
CC(NC(=O)CNC(=O)c1ccccc1F)c1ccc(-n2ccnc2)cc1 (stereo not given) | 0.0 | nt | -0.3 | 6.5 | nt | nt | nt
O=C(Cn1c(Cc2ccccc2)nc2ccccc21)NCc1ccc2c(c1)OCO2 | 5.9 | -15.2 | 0.3 | -6.8 | -9.7 | -8.5 | nt
CC1CCC(=C(C#N)C(=O)Nc2cccc(Cl)c2)CC1 (stereo not given) | 86.5* | 51.9 | -0.6 | -4.0 | -6.3 | -9.9 | 84.4*
O=S(=O)(c1ccc(Cl)c(NC(=S)Nc2ccccc2N2CCOCC2)c1)N1CCOCC1 | 1.9 | 27.6 | -0.4 | 0.2 | -5.2 | 9.6 | nt
CC(=O)c1cccc(NC(=O)C2(C)Cc3c(-c4cccc(C(F)(F)F)c4)ccnc3O2)c1 (stereo not given) | 0.1 | nt | 0.2 | nt | nt | nt | nt
O=C1/C(=C\c2cc([N+](=O)[O-])ccc2O)SC(=S)N1Cc1ccc(Cl)cc1 | 52.1* | nt | 0.2 | -15.5 | nt | nt | 6.6
CC1(C)CCC(=O)N2CC[C@H]3C[C@H](OC(=O)Nc4ccc(Br)cc4)C[C@@H]1[C@H]32 | 68.8* | nt | -0.2 | 5.7 | nt | nt | 86.7*
Cc1ccccc1CNC(=O)C1CCC(=O)N(CC2CCCCC2)C1 (stereo not given) | -1.2 | nt | 0.3 | -5.1 | nt | nt | nt
O=C(COc1ccc(C(=O)c2ccccc2)cc1)Nc1cccnc1 | 81.3* | nt | 0.9 | -0.8 | nt | nt | 82.3*
SMILES | MPTP inh | CHOP inh | TbMetRS inhib | NR3A LBD binder | EBV gp42 inh | WT yeast gro inh | Rh123 counter | others
O=C(NNc1nc(-c2ccc(Cl)cc2)cs1)c1ccco1 | -0.4 | 8.3 | -0.6 | -4.6 | 9.0 | 13.4 | nt
Cc1ccc(NC(=O)COc2ccc(N(C)C(=O)C(C)(C)C)cc2)cc1S(=O)(=O)N1CCCCC1 | 92.7* | nt | -0.2 | -1.7 | nt | nt | 100.2*
COc1ccc(-c2noc(CSc3nc(N)cc(=O)[nH]3)n2)cc1 | 73.5* | 20.9 | 0.8 | -0.1 | -9.6 | nt | 45.2*
CN(C)C(CNc1ccc(C(F)(F)F)cc1[N+](=O)[O-])c1ccccc1 (stereo not given) | 61.5* | nt | 0.0 | -1.2 | nt | nt | 1.4 | MPTP swell DR=>100;MPTP counter DR=>80
COCCCNc1nc(N)c([N+](=O)[O-])c(NCc2ccccc2)n1 | 0.2 | nt | -1.2 | 0.9 | nt | nt | nt
CCN(CCO)c1nc(N2CCCCC2)c2cnn(C)c2n1 | 0.2 | nt | -0.1 | 1.0 | nt | nt | nt
Oc1oc(-c2cccc3ccccc23)nc1C=NCc1ccccc1 | nt | -0.1 | nt | nt | -14.8 | -9.6 | nt
CC(=O)c1c(C)n(-c2cccc(Cl)c2)c2ccc(O)cc12 | 0.3 | nt | -1.3 | -1.0 | nt | nt | nt
CC(C)CN1C(=S)SC(C)(C)C1n1oc(=O)n(-c2ccccc2)c1=O (stereo not given) | 14.7 | 4.3 | -0.6 | -4.0 | -35.2 | 51.1 | nt
CCCC[C@@H]1C[C@H]1[C@@H](NC(=O)c1ccco1)c1ccc(C(=O)OC)cc1 | nt | nt | nt | -1.9 | nt | nt | nt
Cc1c(N(C)S(=O)(=O)c2cc(C(=O)Nc3ccccn3)ccc2Cl)c(=O)n(-c2ccccc2)n1C | -0.1 | nt | -0.3 | -0.3 | nt | nt | nt
CC(C)c1ccc(NC(=O)C2Cc3c(-c4ccc(Cl)cc4)ccnc3O2)cc1 (stereo not given) | 0.8 | nt | 0.4 | nt | nt | nt | nt
Cc1csc2ncnc(N3CCN(C(=S)Nc4ccc(F)cc4F)CC3)c12 | 82.5* | 28.0 | -0.9 | 2.9 | -5.1 | nt | 74.6*
Cc1ccc(C(NC(=O)NC(C)c2ccccc2)C(Cl)(Cl)Cl)cc1F (stereo not given) | 76.3* | 86.5* | -0.1 | -7.9 | 6.8 | 64.0* | 83.3*
CCOC(=O)C1(CCOc2ccccc2)CCN(Cc2ccc(OC)c(COC)c2)CC1 | 86.4* | nt | -0.9 | -2.4 | nt | nt | 74.5*
COc1ccccc1-n1cnnc1SCC(=O)c1cc(C)n(Cc2cccs2)c1C | 7.3 | 32.4 | -1.8 | -3.1 | 3.4 | -13.5 | nt
